{"data": "Assay results pooled from the literature", "cell line": "HCT-116", "effect on": "cell growth or viability", "note": "Compare with care: the assays were run in different laboratories."}
{"SMILES": "COc1nc(NCc2cn(-c3ccc(NC(=O)c4ccc(F)cc4)cc3)nn2)nc(OC)n1", "test": "MTT", "setting": "72 h", "endpoint": "IC50", "result": "0.0122 µM"}
{"SMILES": "COc1cc2ncnc(Nc3ccc4c(c3)/C(=C/c3ccccc3)C(=O)N4)c2cc1OC", "test": "MTT", "endpoint": "IC50", "result": "25.7 µM"}
{"SMILES": "COc1ccc(-c2cc(-c3cccc(Br)c3)c3c(=O)[nH]c(=O)[nH]c3n2)cc1", "test": "MTT", "setting": "48 h", "endpoint": "IC50", "result": "9.77 µM"}
{"SMILES": "C=CC(=O)c1cccnc1Nc1cc(C(F)(F)F)ccc1OC", "test": "CCK-8", "setting": "72 h", "endpoint": "GI50", "result": "12.3 µM"}
{"SMILES": "COc1nc(NCc2cn(-c3ccc(C(=O)Nc4ccc(F)cc4)cc3)nn2)nc(OC)n1", "test": "MTT", "setting": "72 h", "endpoint": "IC50", "result": "0.0341 µM"}
{"SMILES": "COc1ccc(-c2cc(-c3cc(OC)ccc3OC)c3c(=O)n(C)c(=O)n(C)c3n2)cc1", "test": "MTT", "setting": "48 h", "endpoint": "IC50", "result": "11.1 µM"}
{"SMILES": "COc1nc(NCc2cn(-c3ccc(NC(=O)c4ccccc4)cc3)nn2)nc(OC)n1", "test": "MTT", "setting": "72 h", "endpoint": "IC50", "result": "0.0608 µM"}
{"SMILES": "CC(=NNC(=O)COc1ccc2c(C)c(Cc3ccccc3)c(=O)oc2c1C)c1ccc(Br)cc1", "test": "MTT", "setting": "0.4 µg/mL", "endpoint": "viability", "result": "64.3%"}
{"SMILES": "COc1ccc(-c2cc(-c3ccc(Br)cc3)c3c(=O)[nH]c(=O)[nH]c3n2)cc1", "test": "MTT", "setting": "48 h", "endpoint": "IC50", "result": "7.88 µM"}
{"SMILES": "COc1nc(NCc2cn(-c3ccc(C(=O)Nc4ccc(Cl)cc4)cc3)nn2)nc(OC)n1", "test": "MTT", "setting": "72 h", "endpoint": "IC50", "result": "0.0329 µM"}
{"SMILES": "O=C(O)c1cccnc1Nc1cccc(C(F)(F)F)c1", "test": "CCK-8", "setting": "72 h", "endpoint": "GI50", "result": "> 40 µM"}
{"SMILES": "COc1cc2ncnc(N(C)c3ccc4c(c3)/C(=C/c3cccc(Cl)c3)C(=O)N4C)c2cc1OC", "test": "MTT", "endpoint": "IC50", "result": "7.52 µM"}
{"SMILES": "COc1ccc(-c2cc(-c3c(OC)cccc3OC)c3c(=O)[nH]c(=O)[nH]c3n2)cc1", "test": "MTT", "setting": "48 h", "endpoint": "IC50", "result": "29 µM"}
{"SMILES": "COc1cc2ncnc(Nc3ccc4c(c3)/C(=C/c3cccc(Cl)c3)C(=O)N4C)c2cc1OC", "test": "MTT", "endpoint": "IC50", "result": "8.36 µM"}
{"SMILES": "Cc1ccc(-c2cc(-c3ccc(Cl)cc3)c3c(=O)n(C)c(=O)n(C)c3n2)cc1", "test": "MTT", "setting": "48 h", "endpoint": "IC50", "result": "5.87 µM"}
{"SMILES": "COc1nc(NCc2cn(-c3ccc(NC(=O)c4ccc(C)cc4)cc3)nn2)nc(OC)n1", "test": "MTT", "setting": "72 h", "endpoint": "IC50", "result": "0.0599 µM"}
{"SMILES": "Cc1ccc(-c2cc(-c3c(Cl)cccc3Cl)c3c(=O)[nH]c(=O)[nH]c3n2)cc1", "test": "MTT", "setting": "48 h", "endpoint": "IC50", "result": "28 µM"}
{"SMILES": "Cc1nc(Nc2ccc3c(c2)/C(=C/c2ccccc2C)C(=O)N3)c2ccccc2n1", "test": "MTT", "endpoint": "IC50", "result": "9.25 µM"}
{"SMILES": "COc1ccc(C(=O)Nc2ccc(-n3cc(CNc4nc(OC)nc(OC)n4)nn3)cc2)cc1", "test": "MTT", "setting": "72 h", "endpoint": "IC50", "result": "0.0595 µM"}
{"SMILES": "Cc1nc(Nc2ccc3c(c2)/C(=C/c2ccccc2Cl)C(=O)N3)c2ccccc2n1", "test": "MTT", "endpoint": "IC50", "result": "3.67 µM"}
{"SMILES": "COc1nc(NCc2cn(-c3ccc(C(=O)Nc4ccc(Br)cc4)cc3)nn2)nc(OC)n1", "test": "MTT", "setting": "72 h", "endpoint": "IC50", "result": "0.0279 µM"}
{"SMILES": "Cc1nc(Nc2ccc3c(c2)CC(=O)N3)c2ccccc2n1", "test": "MTT", "endpoint": "IC50", "result": "12.3 µM"}
{"SMILES": "COc1ccc(-c2cc(-c3ccc(Cl)cc3)c3c(=O)n(C)c(=O)n(C)c3n2)cc1", "test": "MTT", "setting": "48 h", "endpoint": "IC50", "result": "7.54 µM"}
{"SMILES": "C=CC(=O)c1cccnc1Nc1cc(C(F)(F)F)ccc1OCc1ccccc1", "test": "CCK-8", "setting": "72 h", "endpoint": "GI50", "result": "8.72 µM"}
{"SMILES": "COc1ccc(NC(=O)c2ccc(-n3cc(CNc4nc(OC)nc(OC)n4)nn3)cc2)cc1", "test": "MTT", "setting": "72 h", "endpoint": "IC50", "result": "0.0123 µM"}
{"SMILES": "Cc1ccc(-c2cc(-c3ccc(Cl)c(F)c3)c3c(=O)[nH]c(=O)[nH]c3n2)cc1", "test": "MTT", "setting": "48 h", "endpoint": "IC50", "result": "11.2 µM"}
